Experimental data reported in ChEMBL document CHEMBL1268910, “Assessment of structurally diverse philanthotoxin analogues for inhibitory activity on ionotropic glutamate receptor subtypes: discovery of nanomolar, nonselective, and use-dependent antagonists” (J Med Chem, 2010).
Calls of active or inactive are those of the source. The rule behind the calls is not given here.

Key:
[1] = tested on: Glutamate receptor ionotropic, AMPA 1 (GluA1i); experiment: Antagonist activity at GluR1 expressed in Xenopus laevis oocytes assessed as inhibition of glutamate-induced current at -40mV holding potential by two-electrode voltage-clamp electrophysiology; settings: Oocyte
[2] = tested on: Glutamate receptor ionotropic, AMPA 1 (GluA1i); experiment: Antagonist activity at GluR1 expressed in Xenopus laevis oocytes assessed as inhibition of glutamate-induced current at 0.1 uM at -60mV holding potential by two-electrode voltage-clamp electrophysiology; settings: Oocyte
[3] = tested on: Glutamate receptor ionotropic, AMPA 1 (GluA1i); experiment: Antagonist activity at GluR1 expressed in Xenopus laevis oocytes assessed as inhibition of glutamate-induced current at -80mV holding potential by two-electrode voltage-clamp electrophysiology; settings: Oocyte
[4] = target: T1, Glutamate NMDA receptor; GRIN1/GRIN2A (Homo sapiens, UniProt Q05586+Q12879); experiment: Antagonist activity at NR1-1a/NR2A receptor expressed in Xenopus laevis oocytes assessed as inhibition of glutamate/glycine-induced current at -40mV holding potential by two-electrode voltage-clamp electrophysiology; format: functional, cell-based; settings: Oocyte
How it was run: (§1)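 Holding-potential dependence was measured in oocytes expressing GluA1i or GluN1/2A at -40, -60 and -80 mV by two-electrode voltage clamp. One fixed toxin concentration, chosen from the -60 mV concentration-response data, was co-applied with 100 μM glutamate (GluA1i) or with glutamate plus glycine at 100 μM each (GluN1/2A). The read-out was the reduction in receptor current.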

[5] = target: T1, Glutamate NMDA receptor; GRIN1/GRIN2A; experiment: Antagonist activity at NR1-1a/NR2A receptor expressed in Xenopus laevis oocytes assessed as inhibition of glutamate/glycine-induced current at -80mV holding potential by two-electrode voltage-clamp electrophysiology; format: functional, cell-based; settings: Oocyte
How it was run: as §1

[6] = target: T1, Glutamate NMDA receptor; GRIN1/GRIN2A; experiment: Antagonist activity at NR1-1a/NR2A receptor expressed in Xenopus laevis oocytes assessed as inhibition of glutamate/glycine-induced current at -60mV holding potential by two-electrode voltage-clamp electrophysiology; format: functional, cell-based, Oocyte
How it was run: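 Two-electrode voltage clamp at -60 mV holding potential on Xenopus oocytes expressing homomeric GluA1i or heteromeric GluN1/2A. Antagonist was co-applied with agonist: 100 μM glutamate for GluA1i, and 100 μM glutamate plus 100 μM glycine for GluN1/2A. IC50 came from concentration-inhibition curves of normalized currents (n = 3). The error term is given as the % difference between the IC50 and antilog(logIC50 + SEM).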

[7] = Selectivity ratio of IC50 for NR1-1a/NR2A receptor to IC50 for GluR1
[8] = target: T1, Glutamate NMDA receptor; GRIN1/GRIN2A; experiment: Antagonist activity at NR1-1a/NR2A receptor expressed in Xenopus laevis oocytes assessed as inhibition of glutamate/glycine-induced current at 10 uM at -60mV holding potential by two-electrode voltage-clamp electrophysiology; format: functional, cell-based; settings: Oocyte
How it was run: (§2)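 Single-concentration screen at 0.1 and 10 μM by two-electrode voltage clamp (-60 mV) in Xenopus oocytes. Toxin was co-applied with 100 μM glutamate (GluA1i) or with 100 μM glutamate plus 100 μM glycine (GluN1/2A). Percent inhibition was taken from the decrease in agonist-evoked current.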

[9] = target: T1, Glutamate NMDA receptor; GRIN1/GRIN2A; experiment: Antagonist activity at NR1-1a/NR2A receptor expressed in Xenopus laevis oocytes assessed as inhibition of glutamate/glycine-induced current at 0.1 uM at -60mV holding potential by two-electrode voltage-clamp electrophysiology; format: functional, cell-based; settings: Oocyte
How it was run: as §2

SMILES	inhibition [1]	inhibition [2]	inhibition [3]	inhibition [4]	inhibition [5]	IC50 [6]	Ratio IC50 [7]	inhibition [8]	inhibition [9]
NCCCNCCCCNCCCNC(=O)[C@H](CC1CCCCC1)NC(=O)C1CCCCC1	Active	35%	Active	Active	Active	656 nM	31	–	–
NCCCNCCCCNCCCNC(=O)[C@H](CC1CCCCC1)NC(=O)c1ccc(-c2ccccc2)cc1	Active	35%	Active	Active	Active	1450 nM	17	–	–
NCCCNCCCCNCCCNC(=O)[C@H](CNC(=O)Cc1ccccc1)NC(=O)C1CCCCC1	–	35%	–	–	–	2810 nM	–	–	–
CCCC(=O)N[C@@H](CC1CCCCC1)C(=O)NCCCNCCCCNCCCN	Active	35%	Active	Active	Active	4380 nM	137	–	–
CCCC(=O)N[C@@H](Cc1ccc(O)cc1)C(=O)NCCCNCCCCNCCCN [PHILANTHOTOXIN 343]	–	–	–	Active	Active	2740 nM	–	61%	9%
NCCCNCCCCNCCCNC(=O)[C@H](CC1CCCCC1)NC(=O)C1CC1	–	–	–	Active	Active	2570 nM	–	–	–
NCCCNCCCCNCCCNC(=O)[C@H](CC1CCCCC1)NC(=O)Cc1cccc2ccccc12	Active	35%	Active	Active	Active	47 nM	1	92%	63%
NCCCNCCCCNCCCNC(=O)[C@H](CCCNC(=O)Cc1ccccc1)NC(=O)C1CCCCC1	–	35%	–	–	–	1030 nM	–	–	–
NCCCNCCCCNCCCNC(=O)[C@H](CC1CCCCC1)NC(=O)CC12CC3CC(CC(C3)C1)C2	Active	35%	Active	Active	Active	794 nM	8	–	–
